Series [1] concerns the target T1, ABCG2 (Homo sapiens, UniProt Q9UNQ0).
T1 sequence (Q9UNQ0 whole entry): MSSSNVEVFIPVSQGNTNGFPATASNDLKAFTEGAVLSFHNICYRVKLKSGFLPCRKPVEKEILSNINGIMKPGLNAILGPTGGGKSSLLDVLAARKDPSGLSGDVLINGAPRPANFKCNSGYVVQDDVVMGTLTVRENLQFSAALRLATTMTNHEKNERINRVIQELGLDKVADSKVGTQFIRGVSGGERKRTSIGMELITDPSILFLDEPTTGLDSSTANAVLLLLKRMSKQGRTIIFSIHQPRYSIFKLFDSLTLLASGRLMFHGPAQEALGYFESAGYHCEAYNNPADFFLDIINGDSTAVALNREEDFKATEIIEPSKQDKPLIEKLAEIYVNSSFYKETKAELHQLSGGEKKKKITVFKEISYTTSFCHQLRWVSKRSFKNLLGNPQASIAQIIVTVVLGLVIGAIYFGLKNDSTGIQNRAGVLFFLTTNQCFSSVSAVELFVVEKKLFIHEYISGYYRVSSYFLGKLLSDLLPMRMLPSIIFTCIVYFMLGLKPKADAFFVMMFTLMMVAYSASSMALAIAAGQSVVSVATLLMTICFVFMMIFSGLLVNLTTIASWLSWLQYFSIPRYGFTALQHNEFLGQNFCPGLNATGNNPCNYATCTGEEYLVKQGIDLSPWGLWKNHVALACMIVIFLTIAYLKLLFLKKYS
Briefly: Inhibition of human ABCG2 in human MCF7/Topo cells assessed as accumulation of substrate Hoechst […] stain at 10 uM measured after 2 hrs by fluorometric microplate reader assay relative to FTC. To be noted: read-out: Imax. It is filed as cell-based.

Series [2] deals with T2, Broad substrate specificity ATP-binding cassette transporter ABCG2 (Homo sapiens, UniProt Q9UNQ0).
T2 sequence (Q9UNQ0 whole entry): T1 sequence (Q9UNQ0 whole entry)
Put plainly: Inhibition of human ABCG2 in human MCF7/Topo cells assessed as accumulation of substrate Hoechst […] stain measured after 2 hrs by fluorometric microplate reader assay. Format: cell-based.

The nature of series [3]: Inhibition of human ABCC1 expressed in MDCK-MRP1 cells assessed as accumulation of substrate calcein-AM stain measured after 1 hr by fluorometric microplate reader assay. Format: cell-based, Canis lupus familiaris. Put shortly: (§1)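 MDCK.2 cells transfected with human ABCC1 (MDCK.2-MRP1), trypsinized with 2X trypsin/EDTA for 30 min. Calcein-AM accumulation measured fluorometrically. Compounds tested up to 100 µM. Inhibition is normalized to 30 µM reversan set to 100% (Imax). Mean ± SEM from ≥3 experiments in triplicate.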

For series [4], the target named is ATP-dependent translocase ABCB1 (Homo sapiens, UniProt P08183). Put plainly: Inhibition of ABCB1 in human KB-V1 cells assessed as accumulation of substrate calcein-AM stain measured after 10 mins by fluorometric microplate reader assay. Format: cell-based. Put shortly:
(§2)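 KB-V1 cells (ABCB1-overexpressing KB variant) kept under 330 nM vinblastine. Calcein-AM accumulation read by fluorescence after intracellular cleavage to calcein. Compounds tested up to 100 µM. Inhibition is normalized to 10 µM tariquidar set to 100% (Imax). Mean ± SEM from ≥3 experiments in triplicate.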

Series [5] in a line: Kinetic solubility of compound in PBS at pH 7.4 measured after 2 hrs by turbidimetric measurement. The settings on record: read-out: Kinetic_solubility.
Series [6] is described as follows: Thermodynamic solubility of compound in PBS at pH 7.4 […] by shake-flask method. Format: physicochemical. The settings on record: buffer.
Series [7] concerns the target ABCB1 (Homo sapiens, UniProt P08183). Briefly: Inhibition of ABCB1 in human KB-V1 cells assessed as accumulation of substrate calcein-AM stain at 10 uM measured after 10 mins by fluorometric microplate reader assay relative to Tariquidar. Format: cell-based. The settings on record: probe calcein-AM, read-out: Imax. An outline of the steps: as §2
Series [8] has as its system MDCK-MRP1. Put plainly: Inhibition of human ABCC1 expressed in MDCK-MRP1 cells assessed as accumulation of substrate calcein-AM stain at 30 uM measured after 1 hr by fluorometric microplate reader assay relative to Reversan. Format: cell-based. The settings on record: Canis lupus familiaris. Put shortly:
as §1

In brackets after ≈: the same amount, converted by molar mass.

Sequence of ATP-dependent translocase ABCB1 (P08183 whole entry): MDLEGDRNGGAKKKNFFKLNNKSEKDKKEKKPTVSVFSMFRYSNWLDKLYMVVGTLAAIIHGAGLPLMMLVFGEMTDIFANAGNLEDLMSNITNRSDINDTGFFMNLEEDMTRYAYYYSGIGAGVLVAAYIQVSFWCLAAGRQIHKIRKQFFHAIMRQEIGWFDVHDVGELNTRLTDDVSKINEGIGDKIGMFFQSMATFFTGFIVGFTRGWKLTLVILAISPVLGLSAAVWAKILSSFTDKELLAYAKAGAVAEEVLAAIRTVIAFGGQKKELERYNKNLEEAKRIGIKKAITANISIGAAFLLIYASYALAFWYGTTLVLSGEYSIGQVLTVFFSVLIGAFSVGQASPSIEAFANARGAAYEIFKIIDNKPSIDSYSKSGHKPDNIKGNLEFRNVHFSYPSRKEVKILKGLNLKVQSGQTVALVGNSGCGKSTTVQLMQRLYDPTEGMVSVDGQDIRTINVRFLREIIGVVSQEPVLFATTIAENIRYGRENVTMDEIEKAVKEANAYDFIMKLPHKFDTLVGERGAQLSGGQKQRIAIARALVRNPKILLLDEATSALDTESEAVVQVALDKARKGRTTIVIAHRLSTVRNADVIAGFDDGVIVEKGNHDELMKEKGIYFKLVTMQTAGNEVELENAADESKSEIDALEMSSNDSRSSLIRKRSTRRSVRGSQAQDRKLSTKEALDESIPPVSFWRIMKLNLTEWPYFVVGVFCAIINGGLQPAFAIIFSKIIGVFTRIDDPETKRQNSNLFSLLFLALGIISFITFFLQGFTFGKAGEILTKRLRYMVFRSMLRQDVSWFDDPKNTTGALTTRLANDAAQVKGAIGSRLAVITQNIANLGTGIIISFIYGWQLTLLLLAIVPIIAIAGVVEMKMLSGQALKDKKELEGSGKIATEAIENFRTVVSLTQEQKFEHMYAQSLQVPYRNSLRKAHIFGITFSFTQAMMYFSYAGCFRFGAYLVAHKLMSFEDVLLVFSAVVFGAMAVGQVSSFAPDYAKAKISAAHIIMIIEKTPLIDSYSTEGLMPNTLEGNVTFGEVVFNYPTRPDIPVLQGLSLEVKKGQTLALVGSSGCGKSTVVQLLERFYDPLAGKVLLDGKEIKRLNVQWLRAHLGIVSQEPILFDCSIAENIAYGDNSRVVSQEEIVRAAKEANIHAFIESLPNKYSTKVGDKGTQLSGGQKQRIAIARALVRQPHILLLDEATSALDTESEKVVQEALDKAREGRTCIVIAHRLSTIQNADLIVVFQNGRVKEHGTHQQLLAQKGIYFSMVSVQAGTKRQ
Sequence of ABCB1 (P08183 whole entry): as above

A word on the IC50: it is the midpoint of a concentration-inhibition curve. With `COC(=O)c1ccc(Br)cc1NC(=O)c1ccc2ccccc2n1`, the Emax at 2 h, 10 µM in series [1] was found to be 86%. Besides, the figures for the IC50 in series [2] (read-out: IC50), in series [3] and in series [4] (kb-v1) were 1920 nM, “Not Active” and “Not Active”, respectively.

Consider `CCC(=O)c1ccc(-c2cn(CCN3CCCC3)nn2)cc1NC(=O)c1cc(=O)c2ccccc2o1`, for which the Emax at 2 h, 10 µM in series [1] is 70%. In series [5], the solubility kinetic at 2 h came to 30 µM (≈ 14.6 µg/mL). Further, the IC50 is 158 nM in series [2] (read-out: IC50), “Not Active” in series [3] and “Not Active” in series [4] (kb-v1). Moreover, the Therm_solubility in series [6] was 1.483 µM.

Consider `CCC(=O)c1ccc(-c2cn(CCO)nn2)cc1NC(=O)c1cc(=O)c2ccccc2o1`, for which the Emax at 2 h, 10 µM in series [1] was more than 71%. For the same molecule, the solubility kinetic at 2 h in series [5] is 3 µM (≈ 1.3 µg/mL). In addition, the IC50 in series [2] (read-out: IC50) was more than 1100 nM; in series [3] (read-out: IC50), more than 1960 nM; in series [4] (read-out: IC50) it was more than 2290 nM. Besides, in series [7], the Emax at 10 min, 10 µM is more than 41%. Further, the Imax in series [8] was more than 33%. Further, the Therm_solubility in series [6] worked out at 0.575 µM.

As for `CCC(=O)c1ccc(-c2cn(-c3ccc(CCN4CCc5cc(OC)c(OC)cc5C4)cc3)nn2)cc1NC(=O)c1cccc([N+](=O)[O-])n1`, the Emax at 2 h, 10 µM in series [1] amounted to 91%. Moreover, the solubility kinetic at 2 h in series [5] stood at 10 µM (≈ 6.62 µg/mL). The IC50 in series [2] (read-out: IC50) was 70 nM; in series [3], “Not Active”; in series [4] (kb-v1), “Not Active”. For the same molecule, the Therm_solubility in series [6] is less than 0.1 µM.

As to `COC(=O)c1ccc(Br)cc1NC(=O)c1cc(=O)c2ccccc2o1`, the Emax at 2 h, 10 µM in series [1] is 91%. Moreover, the solubility kinetic at 2 h in series [5] was found to be 10 µM (≈ 4.02 µg/mL). The IC50 in series [2] (read-out: IC50) is 140 nM; in series [3] it was “Not Active”; in series [4] (kb-v1), “Not Active”. The molecule further displayed a Therm_solubility in series [6] of 0.109 µM.

With `CCC(=O)c1ccc(-c2cn(-c3ccc(CCN4CCc5cc(OC)c(OC)cc5C4)cc3)nn2)cc1NC(=O)c1ccc2c(n1)CCCC2`, the Emax at 2 h, 10 µM in series [1] is 63%. In addition, the solubility kinetic at 2 h in series [5] was determined as 7 µM (≈ 4.7 µg/mL). Also, the IC50 in series [2] (read-out: IC50) is 180 nM; in series [3] it was “Not Active”; in series [4] (kb-v1) it was “Not Active”. This molecule came in with a Therm_solubility in series [6] of less than 0.1 µM.

For `CCC(=O)c1ccc(-c2cn(CC(=O)O)nn2)cc1NC(=O)c1cc(=O)c2ccccc2o1`, the solubility kinetic at 2 h in series [5] turned out to be 10 µM (≈ 4.46 µg/mL). The IC50 result in series [2] (mcf7/topo), in series [3] and in series [4] (kb-v1) was “Not Active” in each case.

Take `CCC(=O)c1ccc(-c2cn(-c3ccc(CCN4CCc5cc(OC)c(OC)cc5C4)cc3)nn2)cc1NC(=O)c1ccc2ccccc2n1`: the solubility kinetic at 2 h in series [5] worked out at 3 µM (≈ 2 µg/mL). The IC50 result in series [4] (kb-v1) is on record as “Not Active”. Further, in series [6], the Therm_solubility worked out at 0.078 µM.

Consider `COc1cc2c(cc1OC)CN(CCc1ccc(-n3cc(-c4ccccc4)nn3)cc1)CC2`, for which the Emax at 2 h, 10 µM in series [1] is 41%. The IC50 in series [2] (read-out: IC50) was 3610 nM; in series [3], “Not Active”; in series [4] (kb-v1) it was “Not Active”.

For the molecule `CCC(=O)c1ccc(-c2cn(-c3ccc(CCN4CCc5cc(OC)c(OC)cc5C4)cc3)nn2)cc1NC(=O)c1cccc(O)n1`, the Emax at 2 h, 10 µM in series [1] worked out at 75%. In addition, the solubility kinetic at 2 h in series [5] was found to be 7 µM (≈ 4.43 µg/mL). Also, the figures for the IC50 in series [2] (read-out: IC50), in series [3] and in series [4] (read-out: IC50) were 328 nM, “Not Active” and more than 18500 nM, respectively. The Emax at 10 min, 10 µM in series [7] was more than 14%. In series [6], the Therm_solubility was determined as 0.855 µM.

As to `CCC(=O)c1ccc(-c2cn(-c3ccc(CCN4CCc5cc(OC)c(OC)cc5C4)cc3)nn2)cc1NC(=O)c1ccc2ccccc2c1`, the Emax at 2 h, 10 µM in series [1] was determined as 70%. Also, in series [5], the solubility kinetic at 2 h stood at 3 µM (≈ 2 µg/mL). In addition, the IC50 in series [2] (read-out: IC50) is 249 nM; in series [3], “Not Active”; in series [4] (kb-v1) it was “Not Active”. The Therm_solubility in series [6] is less than 0.1 µM.

For the molecule `CCC(=O)c1ccc(-c2cn(-c3ccc(CCN4CCc5cc(OC)c(OC)cc5C4)cc3)nn2)cc1NC(=O)c1cccc(N)n1`, in series [1], the Emax at 2 h, 10 µM worked out at 75%. Also, the solubility kinetic at 2 h in series [5] was determined as 10 µM (≈ 6.32 µg/mL). The IC50 in series [2] (read-out: IC50) was 82 nM; in series [3], “Not Active”; in series [4] (kb-v1), “Not Active”. The Therm_solubility in series [6] was less than 0.1 µM.

Turning to `COC(=O)c1ccc(-c2cn(-c3ccc(CCN4CCc5cc(OC)c(OC)cc5C4)cc3)nn2)cc1NC(=O)c1ccc2ccccc2n1`, the IC50 entry in series [4] (kb-v1) is recorded as “Not Active”.

With `CCC(=O)c1ccc(-c2cn(-c3ccc(CCN4CCc5cc(OC)c(OC)cc5C4)cc3)nn2)cc1NC(=O)c1cc2ccccc2o1`, the Emax at 2 h, 10 µM in series [1] is 78%. Besides, the solubility kinetic at 2 h in series [5] came out at 7 µM (≈ 4.59 µg/mL). Besides, the IC50 in series [2] (read-out: IC50) was 120 nM; in series [3], “Not Active”; in series [4] (kb-v1), “Not Active”. In series [6], this molecule came in with a Therm_solubility of less than 0.1 µM.

With `CCC(=O)c1ccc(-c2cn(-c3ccc(CCN4CCc5cc(OC)c(OC)cc5C4)cc3)nn2)cc1NC(=O)c1cccc(C)n1`, in series [1], the Emax at 2 h, 10 µM stood at 81%. The solubility kinetic at 2 h in series [5] is 3 µM (≈ 1.89 µg/mL). Besides, the values for the IC50 in series [2] (read-out: IC50), in series [3] and in series [4] (read-out: IC50) were 166 nM, “Not Active” and more than 9970 nM, respectively. Further, the Emax at 10 min, 10 µM in series [7] is more than 19%. Besides, the Therm_solubility in series [6] came to 0.445 µM.

Consider `CCC(=O)c1ccc(-c2cn(-c3ccc(CCN4CCc5cc(OC)c(OC)cc5C4)cc3)nn2)cc1NC(=O)c1cccc(Cl)n1`, for which the Emax at 2 h, 10 µM in series [1] was found to be 95%. Besides, the solubility kinetic at 2 h in series [5] was determined as 1 µM (≈ 0.651 µg/mL). For the same molecule, the values for the IC50 in series [2] (read-out: IC50), in series [3] and in series [4] (kb-v1) were 116 nM, “Not Active” and “Not Active”, respectively. In series [6], the Therm_solubility was less than 0.1 µM.

Consider `Cc1ccc(-c2cn(CCO)nn2)c(NC(=O)c2cc(=O)c3ccccc3o2)c1`, for which the Emax at 2 h, 10 µM in series [1] amounted to 91%. Besides, the solubility kinetic at 2 h in series [5] was 3 µM (≈ 1.17 µg/mL). Also, the results for the IC50 in series [2] (read-out: IC50), in series [3] and in series [4] (kb-v1) were 447 nM, “Not Active” and “Not Active”, respectively. The same molecule displayed a Therm_solubility in series [6] of less than 0.1 µM.

For `CCC(=O)c1ccc(-c2cn(-c3ccc(CCN4CCc5cc(OC)c(OC)cc5C4)cc3)nn2)cc1NC(=O)c1cc(=O)c2ccccc2o1`, the Emax at 2 h, 10 µM in series [1] stood at 65%. The solubility kinetic at 2 h in series [5] came to 7 µM (≈ 4.79 µg/mL). Further, the IC50 in series [2] (read-out: IC50) is 80 nM; in series [3] it was “Not Active”; in series [4] (kb-v1) it was “Not Active”. This molecule also had a Therm_solubility in series [6] of 0.149 µM.

On to `CCC(=O)c1ccc(-c2cn(-c3ccc(CCN4CCc5cc(OC)c(OC)cc5C4)cc3)nn2)cc1NC(=O)c1ccc(OC)cn1`, for which the Emax at 2 h, 10 µM in series [1] was determined as 68%. For the same molecule, the solubility kinetic at 2 h in series [5] was 3 µM (≈ 1.94 µg/mL). For the same molecule, the figures for the IC50 in series [2] (read-out: IC50), in series [3] and in series [4] (read-out: IC50) were 116 nM, “Not Active” and more than 2780 nM, respectively. The Emax at 10 min, 10 µM in series [7] is more than 13%. In series [6], this molecule gave a Therm_solubility of 0.119 µM.

Source of the values: ChEMBL document CHEMBL4732100, “Water-soluble inhibitors of ABCG2 (BCRP) - A fragment-based and computational approach” (Eur J Med Chem, 2021).
